Series [1] is classed as in vivo, rat. Conditions: albino rats, single oral dose 20 mg/kg, whole-body autoradiography. The method, boiled down:
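Male albino Wistar Han rats (n = 3) got a single oral dose of 20 mg/kg [14C]-labelled test compound. It was suspended on the day of dosing in PEG 400:saline:DMSO 60:36.3:3.7 (v:v:v). Carcasses were frozen in hexane/dry ice, stored at or below −20°C, and cut into ~40 μm sagittal sections. Imaging was at 50 μm resolution. Radioactivity was quantified by image densitometry as μg equivalents/g.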

Series [2] is classed as in vivo, rat. Conditions: single oral dose 20 mg/kg. The method, boiled down:
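Male pigmented Long–Evans rats (n = 10) got a single oral dose of 20 mg/kg [14C]-labelled test compound in PEG 400:saline:DMSO 60:36.3:3.7 (v:v:v), prepared on the day of dosing. Frozen carcasses were cut into ~40 μm sagittal sections and imaged at 50 μm resolution. Densitometry gave μg equivalents/g, and tissue t1/2 came from noncompartmental analysis.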

Series [3] has as its system choroidal neovascularization. To be noted: mice, cited from earlier work.
For series [4] the following is noted: pigmented rats, single oral dose 10 mg/kg; cited from earlier work.
Another series deals with rodent factor D. Conditions: stated in discussion, no reference given; cited from earlier work.
The format of series [5] is in vivo, rabbit.
Series [6] in a line: GLP toxicology study, ophthalmic findings in rats. Conditions: oral administration, 1 month, 3 months, 6 months. The format is in vivo, rat.
Series [7] is classed as in vivo, rabbit. The source holds these as a separate data set.
A short description of series [8]: GLP toxicology study, ophthalmic findings and ERG in dogs. The format is in vivo, dog.

Read-outs that look alike come from different tables or passages of the source.

Regarding [^14C]-danicopan, the “radioactivity in most tissues at 24 hours postdose” value is reported as “nonquantifiable” in series [1] and “nonquantifiable” in [2] (pigmented rats, whole-body autoradiography). Besides, the “time postdose at which radioactivity remained quantifiable in uveal tract” value in series [2] (pigmented rats, uveal tract (28 days)) turned out to be 672 h. Besides, in [2] (after 8 hours postdose), the “radioactivity in plasma and whole blood” value is “undetectable”.
Take `Cc1ccc(Nc2nccc(N(C)c3ccc4c(C)n(C)nc4c3)n2)cc1S(N)(=O)=O` [Pazopanib]: the plasma levels entry in series [3] (3 days after a single loading dose 10 mg/kg) is on record as “undetectable”. In addition, the “choroidal neovascularization lesion size” value in series [3] (single loading dose 10 mg/kg, up to 2 weeks after choroidal neovascularization induction) is given as “significantly reduced”. In [4], the “time detected in melanin-containing tissues including the uveal tract” value was “up to 35 days”.
In general, MRT last refers to a mean duration of stay, worked out from the concentration-time curve. Usually Cmax stands for the highest concentration seen after dosing. Broadly, the AUC(0-t) is the area under the concentration-time curve up to a stated or last time point. As for `CC(=O)c1nn(CC(=O)N2C[C@H](F)C[C@H]2C(=O)Nc2cccc(Br)n2)c2ccc(-c3cnc(C)nc3)cc12` [Danicopan], the “inhibitory effect on rodent factor D” value with rodent factor D was “lack of an inhibitory effect”. Further, the AUClast in series [5] (NZW rabbit, single oral dose 15 mg/kg, choroid/BrM/RPE, mean) is 1010 ng·h/g; in series [5] (NZW rabbit, single oral dose 15 mg/kg, neural retina, mean), 665 ng·h/g; in [7] (DB rabbit, single oral dose 15 mg/kg, choroid/BrM/RPE, mean), 37,400 h·ng/g; in [7] (DB rabbit, single oral dose 15 mg/kg, neural retina, mean), 998 ng·h/g. Moreover, the MRT last stood at 5.87 h in series [5] (New Zealand White, rabbit, choroid/BrM/RPE, po, 15 mg/kg); 1.49 h in series [5] (New Zealand White, rabbit, neural retina, po, 15 mg/kg); 4.01 h in series [5] (New Zealand White, rabbit, plasma, po, 15 mg/kg); 49.7 h in series [7] (Dutch Belted, rabbit, choroid/BrM/RPE, po, 15 mg/kg, MRTlast, DB rabbit, single oral dose 15 mg/kg, mean). Besides, the Cmax is 172 ng/g in [5] (New Zealand White, rabbit, choroid/BrM/RPE, po, 15 mg/kg, NZW rabbit, single oral dose 15 mg/kg, mean); 200 ng/g in series [5] (New Zealand White, rabbit, neural retina, po, 15 mg/kg, NZW rabbit, single oral dose 15 mg/kg, mean); 310 ng/mL in series [5] (New Zealand White, rabbit, plasma, po, 15 mg/kg, NZW rabbit, single oral dose 15 mg/kg, mean); 917 ng/g in series [7] (Dutch Belted, rabbit, choroid/BrM/RPE, po, 15 mg/kg, DB rabbit, single oral dose 15 mg/kg, mean); 145 ng/g in [7] (Dutch Belted, rabbit, neural retina, po, 15 mg/kg, DB rabbit, single oral dose 15 mg/kg, mean). The compound also had an AUC(0-t) in [5] (New Zealand White, rabbit, plasma, po, 15 mg/kg, AUClast, NZW rabbit, single oral dose 15 mg/kg, mean) of 1430 ng·h/mL. Also, the “clinical or histopathological ophthalmic findings” value in series [6] is on record as “no clinical or histopathological ophthalmic findings”; in series [8] (oral administration, 14 days, 3 months, 9 months, GLP) it was “no clinical or histopathological ophthalmic findings”. The same compound showed an MRTlast in series [7] (DB rabbit, single oral dose 15 mg/kg, neural retina, mean, 15 mg/kg) of 7.83 h. In [7] (DB rabbits, 7.5, 15 and 50 mg/kg/dose twice daily for 15 days (data not shown)), the “dose-exposure relationship, plasma and neural retina” value is “approximate dose linearity”. Further, the “time through which exposure was detected in plasma after the last dose” value in [7] (DB rabbits, 7.5, 15 and 50 mg/kg/dose twice daily for 15 days, plasma) amounted to 24 h. Moreover, the “dose-exposure relationship, choroid/BrM/RPE” value in series [7] (DB rabbits, between 15 and 50 mg/kg/dose twice daily for 15 days (data not shown)) is given as “less-than-dose proportionality”. The “electroretinography (ERG) abnormalities” value in series [8] (week 38, compared to pretreatment ERG) was “no abnormalities were detected”.

(Values after PMC9624268 (Translational Vision Science & Technology, 2022).)
